Experimental findings from PubChem BioAssay AID652011 (Sanford-Burnham Center for Chemical Genomics, 2013) are described below.

Values joined by “and” are separate entries in the source; they are usually repeats but may differ in a detail not shown here. Equal entries are not always repeated.

The term inhibition denotes the drop in the measured response relative to a control, in per cent.

This experiment deals with Endothelial PAS domain-containing protein 1 (Homo sapiens) (UniProt Q99814). Nature of the experiment: HIF reporter inhibition across pancreatic and renal lines – cell-based, luminescence, MIAPaCa-2, 786-0, panel, SAR follow-up (AID 652011). Particulars: MIAPaCa-2/PANC HIF reporter, luciferase luminescence, desferoxamine, overnight, HIF2a PANC, run 1; at 99 µM (top of the series). Put shortly:
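Probe or stimulus: desferoxamine stimulus; times: overnight seeding and compound exposure, 37 °C, 5% CO2, 10-min detection; signal: One-Glo luciferase luminescence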

Chain of Endothelial PAS domain-containing protein 1 (Homo sapiens) (Q99814 whole entry, looked up, the tested form may be a part): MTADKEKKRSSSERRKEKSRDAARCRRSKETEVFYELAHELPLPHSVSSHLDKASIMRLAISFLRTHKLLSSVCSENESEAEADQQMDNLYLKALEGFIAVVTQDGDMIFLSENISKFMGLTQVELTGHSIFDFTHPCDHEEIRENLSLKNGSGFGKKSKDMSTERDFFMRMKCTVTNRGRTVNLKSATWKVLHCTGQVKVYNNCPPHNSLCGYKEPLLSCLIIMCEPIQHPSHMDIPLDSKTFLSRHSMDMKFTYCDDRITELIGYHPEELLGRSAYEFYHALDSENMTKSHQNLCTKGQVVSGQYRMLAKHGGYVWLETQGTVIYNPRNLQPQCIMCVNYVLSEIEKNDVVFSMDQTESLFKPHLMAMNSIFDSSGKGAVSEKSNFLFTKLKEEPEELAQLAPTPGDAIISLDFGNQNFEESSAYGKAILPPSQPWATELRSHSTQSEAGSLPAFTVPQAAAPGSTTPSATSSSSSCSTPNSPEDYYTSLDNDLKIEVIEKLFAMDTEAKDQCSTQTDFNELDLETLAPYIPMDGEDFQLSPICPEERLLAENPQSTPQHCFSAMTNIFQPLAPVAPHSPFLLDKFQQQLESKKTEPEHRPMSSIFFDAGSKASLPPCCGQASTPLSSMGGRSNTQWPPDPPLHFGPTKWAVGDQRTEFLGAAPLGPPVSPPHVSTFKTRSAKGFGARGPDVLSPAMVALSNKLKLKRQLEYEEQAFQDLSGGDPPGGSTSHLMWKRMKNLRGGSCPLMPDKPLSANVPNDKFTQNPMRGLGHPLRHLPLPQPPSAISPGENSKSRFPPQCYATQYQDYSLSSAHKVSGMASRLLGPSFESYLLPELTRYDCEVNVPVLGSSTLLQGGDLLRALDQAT

As to `CC(C)c1ccc(-c2noc(CCC(=O)NC3CC3)n2)cc1`, the inhibition is -39.8%.

In the case of `CC(C)(C)NC(=O)CCc1nc(-c2ccc(C(C)(C)C)cc2)no1`, the inhibition amounted to 83.8%.

On to `CCNC(=O)CCc1nc(-c2ccccc2C)no1`, for which the inhibition stood at 27.8%.

As to `CC(C)(C)c1ccc(-c2noc(CCC(=O)NC3CCC3)n2)cc1`, the inhibition stood at 108%.

Take `CNC(=O)CCc1nc(-c2ccc(F)cc2)no1`: the inhibition was -27.1%.

In the case of `CC(C)NC(=O)CCc1nc(-c2ccc(C(C)(C)C)cc2)no1`, the inhibition amounted to 80.3%.

For the compound `CCNC(=O)CCc1nc(-c2ccccc2)no1`, the inhibition stood at 21.2%.

For `C=CCNC(=O)CCc1nc(-c2ccc(C(C)(C)C)cc2)no1`, the inhibition stood at 56.7%.

On to `CCNC(=O)CCc1nc(-c2ccc(CC)cc2)no1`, for which the inhibition was -29.7%.

On to `COc1cccc(NC(=O)CCc2nc(-c3ccc(C(C)(C)C)cc3)no2)c1`, for which the inhibition was found to be 118%.

As to `CCOc1ccc(-c2noc(CCC(=O)NC)n2)cc1`, the inhibition was 112%.

In the case of `CC(C)(C)c1ccc(-c2noc(CCC(=O)NC3CC3)n2)cc1`, the inhibition was 53.7%.

With `CCOc1ccccc1NC(=O)CCc1nc(-c2ccc(C(C)(C)C)cc2)no1`, the inhibition amounted to 117%.

Turning to `CNC(=O)CCc1nc(-c2ccc(OC)cc2)no1`, the inhibition came out at 36.2%.

Regarding `CCCCc1ccc(-c2noc(CCC(=O)NC3CC3)n2)cc1`, the inhibition is -40.8%.

With `CC(C)(C)c1ccc(-c2noc(CCC(=O)Nc3cccnc3)n2)cc1`, the inhibition came to 118%.

Consider `CCNC(=O)CCc1nc(-c2cccc(OC)c2)no1`, for which the inhibition stood at 27.9%.

Take `CCC(C)NC(=O)CCc1nc(-c2ccc(C(C)C)cc2)no1` (stereo unspecified): the inhibition was determined as 12.1%.

Turning to `CCNC(=O)CCc1nc(-c2ccccc2Cl)no1`, the inhibition turned out to be 26%.

Consider `CCN(CC)C(=O)CCc1nc(-c2ccc(C(C)(C)C)cc2)no1`, for which the inhibition is 44.3% and 43.4%.

With `CCNC(=O)CCc1nc(-c2c(Cl)cccc2Cl)no1`, the inhibition is 53.6%.

For the compound `CCCCc1ccc(-c2noc(CCC(=O)NC(C)CC)n2)cc1` (stereo unspecified), the inhibition stood at 45.6%.

For the compound `CC(C)(C)c1ccc(-c2noc(CCC(N)=O)n2)cc1`, the inhibition was 115% and 99.9%.

In the case of `CNC(=O)CCc1nc(-c2ccc(C(C)(C)C)cc2)no1`, the inhibition worked out at 65.3%.

Take `CCCNC(=O)CCc1nc(-c2ccc(C(C)(C)C)cc2)no1`: the inhibition turned out to be 7.88%.

As to `O=C(CCc1nc(-c2ccccc2)no1)NC1CC1`, the inhibition was determined as 66%.

For the compound `CC(C)(C)c1ccc(-c2noc(CCC(=O)NC3CCCCC3)n2)cc1`, the inhibition was found to be 93.4%.

As for `CCC(C)NC(=O)CCc1nc(-c2ccccc2)no1` (stereo unspecified), the inhibition stood at 63.6%.

With `CCc1ccc(-c2noc(CCC(=O)NC(C)(C)C)n2)cc1`, the inhibition is -42.9%.

Take `CCc1ccc(-c2noc(CCC(=O)NC)n2)cc1`: the inhibition came out at 1.82%.

Regarding `CCOc1ccc(-c2noc(CCC(=O)O)n2)cc1`, the inhibition stood at 109%.

Take `CC(C)(C)c1ccc(-c2noc(CCC(=O)Nc3cccc([N+](=O)[O-])c3)n2)cc1`: the inhibition amounted to 89.8%.

Turning to `CCNC(=O)CCc1nc(-c2ccc(C(C)(C)C)cc2)no1`, the inhibition is 17.6% and 9.6%.

With `CCc1ccc(-c2noc(CCC(=O)NC3CC3)n2)cc1`, the inhibition was -19.4%.

`CCNC(=O)CCc1nc(-c2ccc(C(C)C)cc2)no1`: the inhibition is -50.6%.

Regarding `CC(C)(C)c1ccc(-c2noc(CCC(=O)O)n2)cc1`, the inhibition was found to be 119%.

For the compound `CCNC(=O)CCc1nc(-c2cccc(C)c2)no1`, the inhibition is -22.1%.

Take `CC(C)(C)c1ccc(-c2noc(CCC(=O)NC3CCCC3)n2)cc1`: the inhibition was 94.6%.

As for `CC(C)c1ccc(-c2noc(CCC(=O)NC(C)(C)C)n2)cc1`, the inhibition came to 57.4%.

`COC(=O)CCc1nc(-c2ccc(C(C)(C)C)cc2)no1`: the inhibition turned out to be 123%.

As to `CCNC(=O)CCc1nc(-c2cccc(F)c2)no1`, the inhibition came out at 19.4%.

Regarding `CCCCc1ccc(-c2noc(CCC(=O)NC(C)(C)C)n2)cc1`, the inhibition stood at 62.8%.

On to `CC(C)(C)NC(=O)CCc1nc(-c2ccccc2)no1`, for which the inhibition came to 35.7%.

Regarding `CCCCc1ccc(-c2noc(CCC(=O)NCC)n2)cc1`, the inhibition was -29.8%.

As for `CCCCc1ccc(-c2noc(CCC(=O)NC)n2)cc1`, the inhibition is -53%.

For `CNC(=O)CCc1nc(-c2ccc(C(C)C)cc2)no1`, the inhibition is 24%.

For the compound `CNC(=O)CCc1nc(-c2ccccc2)no1`, the inhibition was 11.4% and 50.7%.

As to `CCNC(=O)CCc1nc(-c2ccc(OCC)cc2)no1`, the inhibition is -27.3%.

`COc1ccccc1NC(=O)CCc1nc(-c2ccc(C(C)(C)C)cc2)no1`: the inhibition came to 115%.

In the case of `CC(C)(C)c1ccc(-c2noc(CCC(=O)Nc3ccccc3)n2)cc1`, the inhibition is 116%.

In the case of `CC(C)(C)c1ccc(-c2noc(CCC(=O)N3CCOCC3)n2)cc1`, the inhibition was -33.9%.

For `CCc1ccc(-c2noc(CCC(=O)NC(C)CC)n2)cc1` (stereo unspecified), the inhibition is -89.5%.

On to `CN(C)C(=O)CCc1nc(-c2ccc(C(C)(C)C)cc2)no1`, for which the inhibition was -71.1% and 11.2%.

As for `CNC(=O)CCc1nc(-c2ccc(C)cc2)no1`, the inhibition amounted to 40.9%.

On to `CC(C)CNC(=O)CCc1nc(-c2ccc(C(C)(C)C)cc2)no1`, for which the inhibition was determined as 63.8%.

On to `CC(C)(C)c1ccc(-c2noc(CCC(=O)NCC3CCCO3)n2)cc1` (stereo unspecified), for which the inhibition amounted to 53.5%.
